Reference: ChEMBL document CHEMBL1140411, “Deoxyuridine triphosphate nucleotidohydrolase as a potential antiparasitic drug target” (J Med Chem, 2005)

What was measured:
[1] = target: T1, Deoxyuridine 5'-triphosphate nucleotidohydrolase, mitochondrial (Homo sapiens, UniProt P33316); experiment: Inhibitory constant against human deoxyuridine 5'-triphosphate nucleotidohydrolase expressed in Escherichia coli BL21 (DE3) cells
T1 sequence (P33316 whole entry): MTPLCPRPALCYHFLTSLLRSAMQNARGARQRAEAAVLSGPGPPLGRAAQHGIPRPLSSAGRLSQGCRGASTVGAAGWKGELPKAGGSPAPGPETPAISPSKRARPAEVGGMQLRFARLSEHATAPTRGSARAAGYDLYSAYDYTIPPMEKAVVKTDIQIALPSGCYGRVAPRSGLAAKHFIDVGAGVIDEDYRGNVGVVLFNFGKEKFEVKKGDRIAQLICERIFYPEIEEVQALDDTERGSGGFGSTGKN
In short: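 Human dUTPase expressed in E. coli BL21(DE3) and purified like the Plasmodium enzyme (phosphocellulose, then gel filtration). dUTP hydrolysis followed continuously by stopped-flow as pH-indicator absorbance (cresol red/bicine, 50:2000 µM, 573 nm). Apparent KM from integrated Michaelis-Menten fits at each inhibitor concentration; Ki from linear KMapp versus [I].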

dUTP pyrophosphatase [2] = target: T2, dUTP pyrophosphatase (Plasmodium falciparum 3D7, UniProt Q8II92); experiment: Inhibitory constant against Plasmodium falciparum deoxyuridine 5'-triphosphate nucleotidohydrolase expressed in Escherichia coli BL21 (DE3) cells
T2 sequence (Q8II92 whole entry): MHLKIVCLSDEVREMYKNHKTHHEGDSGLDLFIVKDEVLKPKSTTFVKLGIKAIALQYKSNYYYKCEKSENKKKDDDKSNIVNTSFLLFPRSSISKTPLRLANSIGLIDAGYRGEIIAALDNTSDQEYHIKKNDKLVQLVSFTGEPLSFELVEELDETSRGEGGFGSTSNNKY
In short: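 Recombinant PfdUTPase expressed in E. coli BL21(DE3) and purified by phosphocellulose and gel filtration to ~96% purity. Continuous stopped-flow assay following proton release with cresol red/bicine (50:2000 µM, 573 nm). Mix: 30 nM enzyme, 50 µM dUTP, 5 mM MgCl2, 2.5 mM DTT, 1.25 mg/mL BSA, 100 mM KCl. KMapp from integrated Michaelis-Menten fits, plotted against [I] to give Ki.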

dUTP pyrophosphatase [3] = target: T3, dUTP pyrophosphatase (Leishmania major, UniProt O15826); experiment: Inhibitory constant against Leishmania major deoxyuridine 5'-triphosphate nucleotidohydrolase
T3 sequence (O15826 whole entry): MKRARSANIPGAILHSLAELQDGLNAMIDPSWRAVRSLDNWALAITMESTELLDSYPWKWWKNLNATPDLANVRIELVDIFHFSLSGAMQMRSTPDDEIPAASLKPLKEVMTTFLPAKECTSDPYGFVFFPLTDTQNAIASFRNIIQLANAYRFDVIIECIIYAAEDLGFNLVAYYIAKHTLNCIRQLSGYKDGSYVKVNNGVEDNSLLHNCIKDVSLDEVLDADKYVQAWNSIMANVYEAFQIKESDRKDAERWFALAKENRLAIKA

Trypanosoma cruzi = experiment: In vitro growth inhibitory activity against Trypanosoma cruzi in rat L-6 cells upon incubation at 37 degrees C in 5% CO2 atmosphere for 4 days; format: functional, organism-based; settings: L6, 96 h
In short: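 L-6 cells seeded at 2000 cells/well in RPMI 1640 with 10% FBS and 2 mM L-glutamine. After 24 h, 5000 T. cruzi Tulahuen C2C4 LacZ trypomastigotes added with serial drug dilutions, then 4 days at 37 °C, 5% CO2. CPRG/Nonidet substrate added and colour read at 540 nm after 2-4 h. IC50 from sigmoidal curve. Twice independently, in duplicate.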

Plasmodium falciparum = experiment: In vitro inhibitory activity against Plasmodium falciparum as [3H]hypoxanthine (50 uL) incorporation at 37C; format: functional, organism-based
[4] = target: T4, dUTP pyrophosphatase (Plasmodium falciparum 3D7) (UniProt Q8II92); experiment: Selectivity index for Plasmodium falciparum deoxyuridine 5'-triphosphate nucleotidohydrolase defined as (Ki Human)/(Ki Plasmodium falciparum)
T4 sequence (whole entry): T2 sequence (Q8II92 whole entry)
In short: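 Ratio of human dUTPase Ki to P. falciparum dUTPase Ki. Both Ki values came from stopped-flow pH-indicator assays following dUTP hydrolysis, with Ki derived from the dependence of apparent KM on inhibitor concentration.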

[5] = tested on: Trypanosoma brucei rhodesiense; experiment: Inhibitory constant against Trypanosoma brucei rhodesiense upon incubation with the compound at 37 degrees C under a 5% CO2 atmosphere for 72 hours; format: functional, organism-based
Leishmania donovani = experiment: In vitro growth inhibitory activity against Leishmania donovani amastigotes at 37 degrees C under a 5% CO2 atmosphere for 96 hours; format: functional, organism-based
In short: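 Mouse peritoneal macrophages in RPMI 1640 with 10% heat-inactivated FBS, infected after 24 h with L. donovani amastigotes at 3:1 (amastigote:macrophage). Free amastigotes washed out at 4 h. Next day, drug-containing medium added for 96 h at 37 °C, 5% CO2. Slides methanol-fixed and Giemsa-stained. Percentage of infected macrophages scored microscopically versus control; IC50 by linear regression. Twice independently, in duplicate.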

L6 = experiment: In vitro cytotoxicity aganist rat skeletal myoblasts (L-6 cells) after 72 hours; format: functional, cell-based; settings: L6, 72 h
In short: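 L-6 rat skeletal myoblasts seeded at 4 × 10^4 cells/mL in RPMI 1640 with 10% FBS and 2 mM L-glutamine. After 24 h, medium replaced with a serial drug dilution, then 72 h at 37 °C, 5% CO2. Alamar Blue added for a further 2-4 h. Fluorescence read at ex 536/em 588 nm. Run twice independently, in duplicate.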

Ki [1] [µM]	Ki (dUTP pyrophosphatase [2]) [µM]	Ki (dUTP pyrophosphatase [3]) [µM]	IC50 (Trypanosoma cruzi) [µM]	IC50 (Plasmodium falciparum) [µM]	SI [4]	IC50 [5] [µM]	SMILES	IC50 (Leishmania donovani) [µM]	IC50 (L6) [µM]
> 1000	254	> 1000	> 311	163	> 4	> 311	NS(=O)(=O)OCC1C=CC(n2ccc(=O)[nH]c2=O)O1 (stereo unspecified)		
> 1000	244	> 1000	> 152	37	> 4	12	CC(C)(C)[Si](C)(C)O[C@H]1C[C@H](n2ccc(=O)[nH]c2=O)O[C@@H]1COC(=O)NS(N)(=O)=O	> 51	
350	256	> 1000	> 201	> 11	1.4	113	CCCCCCCCCCCCCCCC(=O)OCC1C=CC(n2ccc(=O)[nH]c2=O)O1 (stereo unspecified)	> 67	
> 1000	426	> 1000	> 231	> 13	> 2	> 231	O=C(NCC1OC(n2ccc(=O)[nH]c2=O)CC1O)C12CC3CC(CC(C3)C1)C2 (stereo unspecified)		
> 1000	> 1000	> 1000	> 236	> 13		102	Cc1ccc(S(=O)(=O)NCC2OC(n3ccc(=O)[nH]c3=O)CC2O)cc1 (stereo unspecified)	> 79	> 236
> 1000	268	> 1000	> 271	> 15	> 3	117	O=C(OC[C@H]1O[C@@H](n2ccc(=O)[nH]c2=O)C[C@@H]1O)c1ccccc1	> 90	> 271
> 1000	324	> 1000	> 222	78	> 3	41	CCOP(=O)(CC(=O)NCC1OC(n2ccc(=O)[nH]c2=O)CC1O)OCC (stereo unspecified)	29	
18		> 1000	306		10	24	O=c1ccn([C@H]2C[C@H](O)[C@@H](COC(c3ccccc3)(c3ccccc3)c3ccccc3)O2)c(=O)[nH]1	> 64	
157	1.9	798	44	> 11	83	55	O=c1ccn(C2C=CC(COC(c3ccccc3)(c3ccccc3)c3ccccc3)O2)c(=O)[nH]1 (stereo unspecified)	> 66	
324	88	> 1000	160	40	3.7	104	CC(C)(C)[Si](C)(C)O[C@H]1C[C@H](n2ccc(=O)[nH]c2=O)O[C@@H]1COS(N)(=O)=O	> 7	
457	5	177	29	2	91	47	O=c1ccn(C2CC(F)C(COC(c3ccccc3)(c3ccccc3)c3ccccc3)O2)c(=O)[nH]1 (stereo unspecified)		35
56.4	10	> 1000	110	51	5.6	73	CC(C)(C)[Si](C)(C)OCC1C=CC(n2ccc(=O)[nH]c2=O)O1 (stereo unspecified)		
> 1000	227	> 1000	58	> 13	> 4	8	CC(C)[Si](OC[C@H]1O[C@@H](n2ccc(=O)[nH]c2=O)C[C@@H]1O)(C(C)C)C(C)C		25
> 1000	111	> 1000	> 83	> 16	> 9	17	O=c1ccn(C2CC(O)C(CNCc3ccccc3)O2)c(=O)[nH]1 (stereo unspecified)		
> 1000	468	314	> 194	20	> 2	90	NS(=O)(=O)NC(=O)OC[C@H]1O[C@@H](n2ccc(=O)[nH]c2=O)C[C@@H]1O	> 65	
	628	> 1000	37	> 14	> 1.6	59	CC(C)(C)[Si](C)(C)OCC1OC(n2ccc(=O)[nH]c2=O)CC1F (stereo unspecified)	> 87	
			> 130	> 21		100	O=c1ccn([C@H]2C[C@H](F)[C@@H](CO)O2)c(=O)[nH]1	> 391	> 391
> 1000	298	> 1000	170	214	> 3	72	O=c1ccn([C@H]2C=C[C@@H](CO)O2)c(=O)[nH]1		

SMILES	Ki [1] [µM]	Ki (dUTP pyrophosphatase [2]) [µM]	Ki (dUTP pyrophosphatase [3]) [µM]	IC50 (Trypanosoma cruzi) [µM]	IC50 (Plasmodium falciparum) [µM]	SI [4]	IC50 [5] [µM]	IC50 (Leishmania donovani) [µM]	IC50 (L6) [µM]
CC(C)(C)[Si](OCC1C=CC(n2ccc(=O)[nH]c2=O)O1)(c1ccccc1)c1ccccc1 (stereo unspecified)			178	33	3	> 833	55		67
CC(C)(C)[Si](C)(C)O[C@H]1C[C@H](n2ccc(=O)[nH]c2=O)O[C@@H]1COP(=O)(Oc1ccccc1)Oc1ccccc1	> 1000	597	116	10	6	> 1.7	12	> 17	> 157
O=c1ccn(C2C=CC(COP(=O)(Oc3ccccc3)Oc3ccccc3)O2)c(=O)[nH]1 (stereo unspecified)	> 1000	99	> 1000	> 204	54	> 10	68		
O=c1ccn([C@H]2C[C@H](O)[C@@H](CO[Si](c3ccccc3)(c3ccccc3)c3ccccc3)O2)c(=O)[nH]1	909		> 1000	71		325	15		
CC(C)(C)[Si](C)(C)OC1CC(n2ccc(=O)[nH]c2=O)OC1CNC(c1ccccc1)(c1ccccc1)c1ccccc1 (stereo unspecified)	> 1000	313	> 1000	97	1.8	> 3	2.7		7.8
CC(C)(C)[Si](OCC1OC(n2ccc(=O)[nH]c2=O)CC1F)(c1ccccc1)c1ccccc1 (stereo unspecified)	808	89	> 1000	32	8.8	9.1	29		16
CC(C)(C)[Si](OC[C@H]1O[C@@H](n2ccc(=O)[nH]c2=O)C[C@@H]1O)(c1ccccc1)c1ccccc1	806		> 1000	45	6.6	192	3		23
O=c1ccn(C2CC(O)C(CNC(c3ccccc3)(c3ccccc3)c3ccccc3)O2)c(=O)[nH]1 (stereo unspecified)	46	0.2	304	44		230	48		44
